From ChEMBL document CHEMBL1926569, “Novel (E)-1-(4-methyl-2-(alkylamino)thiazol-5-yl)-3-arylprop-2-en-1-ones as potent antimicrobial agents” (2011)
In brackets after ≈: the same amount, converted by molar mass.

Assays:
Penicillium ochrochloron [1] = assay: Antifungal activity against Penicillium ochrochloron ATCC 9112 after 72 hrs by serial dilution technique; type: functional; details: ATCC 9112, 72 h
How it was run: (§1)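 Modified microdilution in 96-well plates. Fungi were kept on malt agar at 4 °C. Spores were washed off in sterile 0.85% saline with 0.1% Tween 80. Compounds were dissolved at 1 mg/ml in 5% DMSO with 0.1% Tween 80 and added to malt broth with inoculum. Plates were shaken at 160 rpm for 72 h at 28 °C. Duplicate, repeated three times.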

Salmonella typhimurium [2] = assay: Antibacterial activity against Salmonella Typhimurium ATCC 13311 after 24 hrs by microdilution method; type: functional, Salmonella enterica subsp. enterica serovar Typhimurium; details: Salmonella enterica, ATCC 13311, 24 h
How it was run: (§2)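 Broth microdilution in 96-well plates. Bacterial suspensions were adjusted in sterile saline to 1.0 × 10⁵ CFU/ml, prepared daily and kept at 4 °C. Compound was added to LB broth with 1.0 × 10⁴ CFU per well and shaken at 160 rpm for 24 h at […] (so in the source). MIC is the lowest concentration with no visible growth under a binocular microscope. OD655 was also read. Duplicate, repeated three times.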

Aspergillus fumigatus [3] = assay: Ratio of ketoconazole to compound for Aspergillus fumigatus isolated from human; type: functional
Aspergillus niger [4] = assay: Ratio of bifonazole to compound for Aspergillus niger ATCC 6275; type: functional
Bacillus cereus [5] = assay: Antibacterial activity against clinical isolate of Bacillus cereus after 24 hrs by microdilution method; type: functional; how it was run: as §2
Pseudomonas aeruginosa [6] = assay: Antibacterial activity against Pseudomonas aeruginosa ATCC 27853 incubated for 24 hrs followed by serial sub-cultivation for 24 hrs by microdilution; type: functional; details: ATCC 27853, 24 h
How it was run: (§3)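 MBC: after the 24 h LB broth microdilution (1.0 × 10⁴ CFU per well, 160 rpm), wells were serially sub-cultured into fresh broth plates and incubated a further 24 h. MBC is the lowest concentration with no visible growth, taken as 99.5% killing of the original inoculum. Duplicate, repeated three times.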

Aspergillus fumigatus [7] = assay: Antifungal activity against Aspergillus fumigatus isolated from human incubated for 72 hrs followed by serial sub-cultivation for 72 hrs by serial dilution technique; type: functional
How it was run: (§4)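 MFC: material from 72 h malt broth microdilution wells was serially sub-cultured into fresh broth plates and incubated a further 72 h at 28 °C. Fungicidal concentration is taken from growth after sub-culture. Duplicate, repeated three times.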

Talaromyces funiculosus [8] = assay: Antifungal activity against Penicillium funiculosum ATCC 36839 incubated for 72 hrs followed by serial sub-cultivation for 72 hrs by serial dilution technique; type: functional; details: ATCC 36839, 72 h; how it was run: as §4
Candida albicans [9] = assay: Antifungal activity against Candida albicans isolated from human after 72 hrs by serial dilution technique; type: functional; how it was run: as §1
Aspergillus niger [10] = assay: Antifungal activity against Aspergillus niger ATCC 6275 incubated for 72 hrs followed by serial sub-cultivation for 72 hrs by serial dilution technique; type: functional; details: ATCC 6275, 72 h; how it was run: as §4
Aspergillus ochraceus [11] = assay: Ratio of ketoconazole to compound for Aspergillus ochraceus ATCC 12066; type: functional
Aspergillus ochraceus [12] = assay: Ratio of bifonazole to compound for Aspergillus ochraceus ATCC 12066; type: functional
Aspergillus ochraceus [13] = assay: Antifungal activity against Aspergillus ochraceus ATCC 12066 incubated for 72 hrs followed by serial sub-cultivation for 72 hrs by serial dilution technique; type: functional; details: ATCC 12066, 72 h; how it was run: as §4
Staphylococcus aureus [14] = assay: Antibacterial activity against Staphylococcus aureus ATCC 6538 incubated for 24 hrs followed by serial sub-cultivation for 24 hrs by microdilution method; type: functional; details: ATCC 6538, 24 h; how it was run: as §3
Aspergillus flavus [15] = assay: Antifungal activity against Aspergillus flavus ATCC 9643 after 72 hrs by serial dilution technique; type: functional; details: ATCC 9643, 72 h; how it was run: as §1
Staphylococcus aureus [16] = assay: Antibacterial activity against Staphylococcus aureus ATCC 6538 after 24 hrs by microdilution method; type: functional; details: ATCC 6538, 24 h; how it was run: as §2
Candida albicans [17] = assay: Ratio of bifonazole to compound for Candida albicans isolated from human; type: functional
Escherichia coli [18] = assay: Antibacterial activity against Escherichia coli ATCC 35210 incubated for 24 hrs followed by serial sub-cultivation for 24 hrs by microdilution; type: functional; details: ATCC 35210, 24 h; how it was run: as §3
Micrococcus flavus [19] = assay: Antibacterial activity against Micrococcus flavus ATCC 10240 after 24 hrs by microdilution method; type: functional; details: ATCC 10240, 24 h; how it was run: as §2
Listeria monocytogenes [20] = assay: Antibacterial activity against Listeria monocytogenes NCTC 7973 after 24 hrs by microdilution method; type: functional; details: NCTC 7973, 24 h; how it was run: as §2
Penicillium ochrochloron [21] = assay: Ratio of ketoconazole to compound for Penicillium ochrochloron ATCC 9112; type: functional
Trichoderma viride [22] = assay: Ratio of bifonazole to compound for Trichoderma viride IAM 5061; type: functional
Candida albicans [23] = assay: Ratio of ketoconazole to compound for Candida albicans isolated from human; type: functional
Aspergillus niger [24] = assay: Antifungal activity against Aspergillus niger ATCC 6275 after 72 hrs by serial dilution technique; type: functional; details: ATCC 6275, 72 h; how it was run: as §1
Aspergillus flavus [25] = assay: Antifungal activity against Aspergillus flavus ATCC 9643 incubated for 72 hrs followed by serial sub-cultivation for 72 hrs by serial dilution technique; type: functional; details: ATCC 9643, 72 h; how it was run: as §4
Micrococcus flavus [26] = assay: Antibacterial activity against Micrococcus flavus ATCC 10240 incubated for 24 hrs followed by serial sub-cultivation for 24 hrs by microdilution; type: functional; details: ATCC 10240, 24 h; how it was run: as §3
Enterococcus faecalis [27] = assay: Antibacterial activity against Enterococcus faecalis isolated from human incubated for 24 hrs followed by serial sub-cultivation for 24 hrs by microdilution; type: functional; how it was run: as §3
Talaromyces funiculosus [28] = assay: Ratio of bifonazole to compound for Penicillium funiculosum ATCC 36839; type: functional
Aspergillus ochraceus [29] = assay: Antifungal activity against Aspergillus ochraceus ATCC 12066 after 72 hrs by serial dilution technique; type: functional; details: ATCC 12066, 72 h; how it was run: as §1
Penicillium ochrochloron [30] = assay: Ratio of bifonazole to compound for Penicillium ochrochloron ATCC 9112; type: functional
Salmonella typhimurium [31] = assay: Antibacterial activity against Salmonella Typhimurium ATCC 13311 incubated for 24 hrs followed by serial sub-cultivation for 24 hrs by microdilution; type: functional, Salmonella enterica subsp. enterica serovar Typhimurium; details: Salmonella enterica, ATCC 13311, 24 h; how it was run: as §3
Trichoderma viride [32] = assay: Antifungal activity against Trichoderma viride IAM 5061 after 72 hrs by serial dilution technique; type: functional; details: IAM 5061, 72 h; how it was run: as §1
Penicillium ochrochloron [33] = assay: Antifungal activity against Penicillium ochrochloron ATCC 9112 incubated for 72 hrs followed by serial sub-cultivation for 72 hrs by serial dilution technique; type: functional; details: ATCC 9112, 72 h; how it was run: as §4
Escherichia coli [34] = assay: Antibacterial activity against Escherichia coli ATCC 35210 after 24 hrs by microdilution method; type: functional; details: ATCC 35210, 24 h; how it was run: as §2
Bacillus cereus [35] = assay: Antibacterial activity against clinical isolate of Bacillus cereus incubated for 24 hrs followed by serial sub-cultivation for 24 hrs by microdilution; type: functional; how it was run: as §3
Pseudomonas aeruginosa [36] = assay: Ratio of ampicillin MIC to compound MIC for Pseudomonas aeruginosa ATCC 27853; type: functional
Listeria monocytogenes [37] = assay: Antibacterial activity against Listeria monocytogenes NCTC 7973 incubated for 24 hrs followed by serial sub-cultivation for 24 hrs by microdilution; type: functional; details: NCTC 7973, 24 h; how it was run: as §3
Candida albicans [38] = assay: Antifungal activity against Candida albicans isolated from human incubated for 72 hrs followed by serial sub-cultivation for 72 hrs by serial dilution technique; type: functional; how it was run: as §4
Aspergillus ochraceus [39] = assay: Antifungal activity against Aspergillus ochraceus after 72 hrs by serial dilution technique
Talaromyces funiculosus [40] = assay: Antifungal activity against Penicillium funiculosum ATCC 36839 after 72 hrs by serial dilution technique; type: functional; details: ATCC 36839, 72 h; how it was run: as §1
Trichoderma viride [41] = assay: Antifungal activity against Trichoderma viride IAM 5061 incubated for 72 hrs followed by serial sub-cultivation for 72 hrs by serial dilution technique; type: functional; details: IAM 5061, 72 h; how it was run: as §4
Pseudomonas aeruginosa [42] = assay: Antibacterial activity against Pseudomonas aeruginosa ATCC 27853 after 24 hrs by microdilution method; type: functional; details: ATCC 27853, 24 h; how it was run: as §2
Enterococcus faecalis [43] = assay: Antibacterial activity against Enterococcus faecalis isolated from human after 24 hrs by microdilution method; type: functional; how it was run: as §2

Structure (SMILES): CCNc1nc(C)c(C(=O)/C=C/c2cccc(Br)c2)s1
- MIC (Penicillium ochrochloron [1]): 28.9 µM (≈ 10.2 µg/mL)
- MIC (Salmonella typhimurium [2]): 57.1 µM (≈ 20.1 µg/mL)
- Ratio (Aspergillus fumigatus [3]): 10
- Ratio (Aspergillus niger [4]): 10
- MIC (Bacillus cereus [5]): 28.6 µM (≈ 10 µg/mL)
- MBC (Pseudomonas aeruginosa [6]): 71.4 µM (≈ 25.1 µg/mL)
- MFC (Aspergillus fumigatus [7]): 57.1 µM (≈ 20.1 µg/mL)
- MFC (Talaromyces funiculosus [8]): 42.9 µM (≈ 15.1 µg/mL)
- MIC (Candida albicans [9]): 28.9 µM (≈ 10.2 µg/mL)
- MFC (Aspergillus niger [10]): 57.1 µM (≈ 20.1 µg/mL)
- Ratio (Aspergillus ochraceus [11]): 10
- Ratio (Aspergillus ochraceus [12]): 10
- MFC (Aspergillus ochraceus [13]): 42.9 µM (≈ 15.1 µg/mL)
- MBC (Staphylococcus aureus [14]): 71.4 µM (≈ 25.1 µg/mL)
- MIC (Aspergillus flavus [15]): 42.9 µM (≈ 15.1 µg/mL)
- MIC (Staphylococcus aureus [16]): 57.1 µM (≈ 20.1 µg/mL)
- Ratio (Candida albicans [17]): 10
- MBC (Escherichia coli [18]): 71.4 µM (≈ 25.1 µg/mL)
- MIC (Micrococcus flavus [19]): 57.1 µM (≈ 20.1 µg/mL)
- MIC (Listeria monocytogenes [20]): 85.7 µM (≈ 30.1 µg/mL)
- Ratio (Penicillium ochrochloron [21]): 10
- Ratio (Trichoderma viride [22]): 10
- Ratio (Candida albicans [23]): 10
- MIC (Aspergillus niger [24]): 42.9 µM (≈ 15.1 µg/mL)
- MFC (Aspergillus flavus [25]): 57.1 µM (≈ 20.1 µg/mL)
- MBC (Micrococcus flavus [26]): 85.7 µM (≈ 30.1 µg/mL)
- MBC (Enterococcus faecalis [27]): 71.4 µM (≈ 25.1 µg/mL)
- Ratio (Talaromyces funiculosus [28]): 10
- MIC (Aspergillus ochraceus [29]): 28.9 µM (≈ 10.2 µg/mL)
- Ratio (Penicillium ochrochloron [30]): 10
- MBC (Salmonella typhimurium [31]): 71.4 µM (≈ 25.1 µg/mL)
- MIC (Trichoderma viride [32]): 28.9 µM (≈ 10.2 µg/mL)
- MFC (Penicillium ochrochloron [33]): 58.2 µM (≈ 20.4 µg/mL)
- MIC (Escherichia coli [34]): 57.1 µM (≈ 20.1 µg/mL)
- MBC (Bacillus cereus [35]): 71.4 µM (≈ 25.1 µg/mL)
- Ratio (Pseudomonas aeruginosa [36]): 10
- MBC (Listeria monocytogenes [37]): 100 µM (≈ 35.1 µg/mL)
- MFC (Candida albicans [38]): 57.2 µM (≈ 20.1 µg/mL)
- MIC (Aspergillus ochraceus [39]): 42.9 µM (≈ 15.1 µg/mL)
- MIC (Talaromyces funiculosus [40]): 28.9 µM (≈ 10.2 µg/mL)
- MFC (Trichoderma viride [41]): 57.2 µM (≈ 20.1 µg/mL)
- MIC (Pseudomonas aeruginosa [42]): 57.1 µM (≈ 20.1 µg/mL)
- MIC (Enterococcus faecalis [43]): 57.1 µM (≈ 20.1 µg/mL)
